MrgX1 agonist – human MrgX1 receptor agonism, primary screen | MrgX1-HEK293 cells, Fluo-4 calcium fluorescence, agonist mode; stronger effect = higher value | B-score at 10 µM | 310,000 tested, 0.44% active | AID 588627;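 active means calcium response B-score plate-corrected fluorescence ratio at least 3 library SD, with starting fluorescence B-score inside 5 SD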
Target sequence (Q96LB2 whole entry, looked up): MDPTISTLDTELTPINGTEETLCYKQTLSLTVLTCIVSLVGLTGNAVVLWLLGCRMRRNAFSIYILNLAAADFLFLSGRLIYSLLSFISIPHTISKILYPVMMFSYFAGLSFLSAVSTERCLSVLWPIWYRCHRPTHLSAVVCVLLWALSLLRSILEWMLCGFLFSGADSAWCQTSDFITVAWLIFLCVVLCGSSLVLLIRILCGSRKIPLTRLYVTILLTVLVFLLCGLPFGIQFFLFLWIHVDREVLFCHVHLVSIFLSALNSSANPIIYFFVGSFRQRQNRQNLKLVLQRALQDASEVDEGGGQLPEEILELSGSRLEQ
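Test system: HEK293 cells stably expressing human MrgX1 receptor; Input: fifteen thousand cells per well; Dosing: compound delivered in addition one of three; Schedule: overnight seeding, then 1 h dark dye loading; Technique: Fluo-4 NW calcium fluorescence; Measure: B-scored fluorescence response ratio; Controls: positive and negative controls per plate.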
RGS4 inh – inhibitors of human RGS4; AID 463165; B-score at 10 µM; 310,000 tested, 0.45% active; P49798; HEK293 M3R/RGS4 inducible, Fluo-4 calcium flux; stronger effect = higher value; triggered by carbachol at its EC20;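 active means B-score, a plate-corrected calcium signal, over three deviations above library mean, with baseline fluorescence within five deviations of library mean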;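 further: RGS4 expression induced by doxycycline in cells with stable M3 receptor; B-score is computed from the integrated fluorescence ratio over baseline after carbachol; higher B-score means a larger calcium signal and so more RGS4 inhibition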
Target sequence (P49798 whole entry, looked up): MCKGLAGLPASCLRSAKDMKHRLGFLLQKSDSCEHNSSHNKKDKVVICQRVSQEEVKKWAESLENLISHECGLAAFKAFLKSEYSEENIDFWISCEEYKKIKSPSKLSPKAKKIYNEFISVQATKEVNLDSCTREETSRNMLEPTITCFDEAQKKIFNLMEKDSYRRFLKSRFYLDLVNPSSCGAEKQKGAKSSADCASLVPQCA
RGS4 pot – potentiators or activators of RGS4 | HEK293 M3R/inducible RGS4, carbachol calcium flux Fluo4; stronger effect = lower value | B-score at 10 µM | 310,000 tested, 0.92% active | AID 463111;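 active means B-score of the integrated calcium signal more than 4 SD below the library mean, with starting fluorescence not abnormally high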;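 further: negative B-score means reduced calcium response which marks RGS4 activation or potentiation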
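Assay system: Inducible-RGS4 HEK293 cells carrying M3 receptor | Schedule: Compound preincubation 20 min at room temperature before agonist | Signal: Kinetic calcium fluorescence imaging with Fluo4-AM dye, 2 µM | Read-out basis: B score from integrated fluorescence ratio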
MrgX1 PAM – allosterically activates human MrgX1 receptor signaling | Q96LB2 | MrgX1-HEK293, Fluo-4 calcium flux, FDSS; stronger effect = higher value | B-score at 10 µM | 310,000 tested, 0.63% active;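 active means plate-corrected calcium response at least 3 library SD above typical, normal starting fluorescence, not activating the receptor alone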;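 further: compound read alongside a low EC10 to EC30 dose of BAM8-22 agonist; peak minus trough fluorescence over baseline measured at the second addition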
MrgX1 antagonist – blocks BAM8-22 activation of human MrgX1 receptor; B-score at 10 µM; MRGX1-HEK293 calcium flux, Fluo-4, BAM8-22 antagonism; stronger effect = lower value; 310,000 tested, 1.3% active;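 active means calcium-response B-score plate-corrected more than 3 library SD below zero, starting fluorescence within 5 deviations, no agonist response on first addition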;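 further: peak minus trough fluorescence over baseline after final BAM8-22 challenge near maximal dose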
RGS4 activ val – RGS4 activation, validation assay. shares compounds with RGS4 pot. inhibition, % at 10 µM. 1,100 tested, 89% active. HEK293 M3R/RGS4 inducible, carbachol calcium flux Fluo4;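 active means inhibition above 3 SD of the buffer control wells, cut at about 41% in these data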;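 further: signal is the integrated peak-minus-minimum Fluo4 fluorescence over baseline ratio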
M3R Ca counter – RGS4 activator counter-screen hit in non-induced cells. shares compounds with RGS4 pot. HEK293 M3R non-induced RGS4, Fluo4 calcium flux; after carbachol challenge at its EC90. inhibition, % at 10 µM. 1,100 tested, 82% active;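 active means inhibition exceeding 3 SD of buffer-only control wells, cut at about 26% in these data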;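 further: percent drop in integrated peak-minus-baseline over baseline Fluo4 ratio after carbachol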
RGS4 block valid – RGS4 inhibitor validation; shares compounds with RGS4 inh; HEK293 M3R/RGS4, carbachol calcium Fluo-4 fluorescence; carbachol added at its EC20; 0 = buffer wells, 100 = carbachol control; calcium response, % at 10 µM; 1,700 tested, 65% active;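 active means duplicate-averaged calcium response above the buffer-only control mean plus 5 SD of those controls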;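 further: integrated fluorescence ratio F max minus min over baseline F0; higher response in RGS4-induced cells means RGS4 inhibition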
RGS4 uninduced – checks RGS4 inhibitor effects in non-induced HEK293 M3R cells. shares compounds with RGS4 inh. carbachol calcium Fluo-4; submaximal (EC20) carbachol stimulus; buffer wells 0%, carbachol control wells 100%. activity (percent), % at 10 µM. 1,900 tested, 20% active; call rule not given here;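 further: RGS4 induction absent so cells express M3R without RGS4; higher means more calcium signal and flags a non-specific hit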
RGS4 inh ctr2 – second RGS4 inhibitor counter-screen in uninduced cells lacking carbachol; shares compounds with RGS4 inh; HEK293 M3R/RGS4 non-induced, Fluo-4 calcium, no carbachol; normalised: buffer wells 0%, carbachol wells 100%; calcium response (agonist-mode artifact), % at 10 µM; 1,900 tested, 22% active;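 active means duplicate-averaged calcium rise in uninduced cells above buffer wells' mean plus 5 SD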
MrgX1 ant reconf – human MrgX1 receptor antagonism, re-confirmation screen | shares compounds with MrgX1 antagonist | MrgX1-HEK293, BAM8-22 calcium flux, Fluo-4; stronger effect = lower value | remaining BAM8-22 calcium response % of control (stronger effect = lower value), % at 10 µM | 2,300 tested, 19% active;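 active means remaining agonist calcium response no higher than 100% minus 3 SD of agonist-only control wells, with starting fluorescence near control levels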;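 further: agonist BAM8-22 given at a near maximal EC90 to ECmax level; peak minus minimum fluorescence divided by baseline after agonist addition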
HEK293 Ca flux – activity in parental HEK293 cells lacking MrgX1; shares compounds with MrgX1 antagonist; Fluo-4 calcium fluorescence, FDSS; fluorescence ratio F(max-min)/F0 at 10 µM; 4,000 tested, 2% active;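 active means duplicate-averaged calcium fluorescence ratio at least three times the standard deviation of buffer wells, a nonspecific response in parental cells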
HEK293 Ca counter – MrgX1 allosteric activator counter-screen hit in parental HEK293 cells | shares compounds with MrgX1 antagonist | parental HEK293 calcium flux, Fluo-4 fluorescence ratio; stronger effect = higher value | fluorescence ratio F(max-min)/F0 at 10 µM | 4,000 tested, 0.4% active | AID 624114;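 active means calcium fluorescence ratio, averaged over duplicates, at least 3 SD of the buffer-well ratio, meaning a nonspecific response in receptor-free cells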;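 further: untransfected parental HEK293 lacking MrgX1 used as counterscreen for MrgX1 allosteric activators; fluorescence change taken during the second addition on a kinetic imager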
HEK293 Ca cntr2 – activity in parental HEK293 cells lacking MrgX1 receptor; AID 624115; fluorescence ratio F(max-min)/F0 at 10 µM; Fluo-4 calcium fluorescence (FDSS); stronger effect = higher value; shares compounds with MrgX1 antagonist; 4,000 tested, 8.7% active;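 active means calcium fluorescence ratio at least three times the spread of buffer wells, meaning a non-specific response in parental cells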
Hits are given with their value. Sampled rows, rich in hits. Any-hit rate of the full collection: about 3.5%.

How did CN1CCc2cc3c(c4c2C1Cc1ccccc1-4)OCO3 (stereo not given) do in these assays?
MrgX1 agonist: inactive; RGS4 inh: inactive; RGS4 pot: -7.79; MrgX1 PAM: inactive; MrgX1 antagonist: -6.56; RGS4 activ val: inactive; M3R Ca counter: inactive; MrgX1 ant reconf: inactive; HEK293 Ca flux: inactive; HEK293 Ca counter: inactive; HEK293 Ca cntr2: inactive

What do the screens show for `COc1cc(C(O)CNC(C)C)cc(F)c1OC` (stereo not given)?
MrgX1 agonist: inactive; RGS4 inh: inactive; RGS4 pot: inactive; MrgX1 PAM: inactive; MrgX1 antagonist: inactive

What do the screens show for `O=c1oc2ccccc2c(O)c1[C@H]1c2ccc(O)cc2Oc2c1c(=O)oc1ccccc21`?
MrgX1 agonist: inactive; RGS4 inh: 11; RGS4 pot: inactive; MrgX1 PAM: inactive; MrgX1 antagonist: inactive; RGS4 block valid: 58%; RGS4 uninduced: 35%; RGS4 inh ctr2: inactive

How did O=C1NC(=S)N(c2ccccc2F)C(=O)/C1=C\c1cccs1 do in these assays?
MrgX1 agonist: inactive; RGS4 inh: 9.5; RGS4 pot: inactive; MrgX1 PAM: inactive; MrgX1 antagonist: inactive; RGS4 block valid: 34%; RGS4 uninduced: inactive; RGS4 inh ctr2: inactive

What do the screens show for `CCCc1[nH]nc2c1C1(C(=O)N(CC(N)=O)c3ccccc31)C(C(=O)OC)=C(N)O2` (stereo not given)?
MrgX1 agonist: inactive; RGS4 inh: inactive; RGS4 pot: inactive; MrgX1 PAM: inactive; MrgX1 antagonist: inactive; RGS4 block valid: inactive; RGS4 uninduced: inactive; RGS4 inh ctr2: inactive

Results for O=C1NC(=S)NC(=O)C1=Cc1ccc(Br)s1 ?
MrgX1 agonist: inactive; RGS4 inh: 22; RGS4 pot: inactive; MrgX1 PAM: inactive; MrgX1 antagonist: inactive; RGS4 block valid: 78%; RGS4 uninduced: inactive; RGS4 inh ctr2: 18%

What do the screens show for `O=C1/C(=C\c2ccc(Cl)c(Cl)c2)N2CCC1CC2`?
MrgX1 agonist: inactive; RGS4 inh: 21; RGS4 pot: inactive; MrgX1 PAM: inactive; MrgX1 antagonist: inactive; RGS4 block valid: 16%; RGS4 uninduced: inactive; RGS4 inh ctr2: inactive

What do the screens show for `Nc1ncn[nH]1`?
MrgX1 agonist: inactive; RGS4 inh: inactive; RGS4 pot: inactive; MrgX1 PAM: inactive; MrgX1 antagonist: inactive

Results for Cc1ccc(N2C(=O)NC(=O)/C(=C/C=C/c3ccco3)C2=O)cc1 ?
MrgX1 agonist: inactive; RGS4 inh: inactive; RGS4 pot: inactive; MrgX1 PAM: inactive; MrgX1 antagonist: inactive; RGS4 block valid: inactive; RGS4 uninduced: inactive; RGS4 inh ctr2: 16%

Screening data deposited in PubChem BioAssay by Johns Hopkins Ion Channel Center.
